# Hits are enriched below; roughly 3.8% of the tested compounds scored in any of these assays.
# RAM inhibit – yeast RAM network inhibition | S. cerevisiae dse1pr::URA3 reporter, 5-FOA growth OD615, 2 d; analog-sensitive cbk1-as2 kinase mutant strain | AID 868 | inhibition, % at 50 µM | actives 1.8% (n = 190,000);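 active = inhibition above a set limit, 3 SD over mean compound inhibition, cut at about 8.4% in these data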;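 note: 0% = DMSO-only wells with no growth and 100% = 10 µM 1-NA-PP1 full growth; inhibition rescues growth on 5-FOA so higher OD means more RAM inhibition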
# NPY-Y2 antag – antagonists of human neuropeptide Y receptor Y2. NPY-Y2 expressing cells, antagonist mode. inhibition, % at 2.7 µM. actives 0.99% (n = 140,000); in the data active = inhibition above about 17%;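 note: 0% = vehicle with agonist challenge and 100% = reference antagonist with challenge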
# INS promoter inh – TRM-6 insulin promoter activity inhibition; actives 0.9% (n = 130,000); TRM-6 cells, insulin promoter-eGFP reporter, imaging; reporter expression induced with tamoxifen; inhibition, % at 2 µM; AID 1273;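 active = inhibition above the mean plus 3 SD, with well images judged a real hit on visual review, cut at about 60% in these data, passing the limit was not always enough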
# NPY Y1 blocker – antagonists of human neuropeptide Y receptor Y1 | HEK293-CNG Y1 cells, membrane potential fluorescence; NPY at EC95, then isoproterenol | inhibition, % at 3.6 µM | actives 1% (n = 200,000) | AID 1040;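 active = inhibition above the campaign mean inhibition of all tested compounds plus 3 SD, cut at about 20% in these data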;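 note: 0% = DMSO wells given NPY plus isoproterenol and 100% = isoproterenol alone without NPY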
# Target sequence (P25929 whole entry, looked up): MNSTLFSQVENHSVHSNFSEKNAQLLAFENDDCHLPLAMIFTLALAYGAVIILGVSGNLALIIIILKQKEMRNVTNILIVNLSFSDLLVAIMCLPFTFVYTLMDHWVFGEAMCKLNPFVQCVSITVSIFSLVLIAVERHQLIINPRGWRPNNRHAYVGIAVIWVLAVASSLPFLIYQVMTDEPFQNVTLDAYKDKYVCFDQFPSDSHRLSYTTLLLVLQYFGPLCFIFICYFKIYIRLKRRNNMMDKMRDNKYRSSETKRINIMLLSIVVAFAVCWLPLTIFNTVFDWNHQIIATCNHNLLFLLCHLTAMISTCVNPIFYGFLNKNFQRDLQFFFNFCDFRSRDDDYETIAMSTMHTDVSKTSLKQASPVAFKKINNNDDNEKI
#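 Test system – HEK293 Y1/CNG channel cell line · Also added – NPY agonist 25 nM, then isoproterenol 1 µM plus Ro 20-1724 25 µM · Compound dosing – one concentration, 3.6 µM, in 0.4% DMSO · Schedule – compound incubation 1 h at room temperature, readout 45 min post-stimulation · Technique – fluorescence, membrane potential probe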
# NPY1 pot ag – human NPY-Y1 potentiation or agonism, primary screen | P25929 | NPY-Y1 expressing cells, potentiator/agonist activation | activation, % at 3.6 µM | actives 0.37% (n = 220,000) | AID 1304; in the data active = activation above about 33%, passing the limit was not always enough;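 note: cells stimulated with NPY at EC10 then isoproterenol at EC100; 0% = low agonist plus stimulus and 100% = saturating agonist plus stimulus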
# NPY-Y2 PAM-ag – human NPY-Y2 potentiation or agonism, primary screen. P49146. cells expressing NPY-Y2, potentiator/agonist read-out. activation, % at 3.6 µM. actives 0.45% (n = 220,000). AID 1359; in the data active = activation above about 27%;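 note: cells stimulated with NPY near EC25 plus isoproterenol at EC100; 0% = vehicle plus submaximal agonist and 100% = vehicle plus saturating agonist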
# NPY-Y2 confirm – confirmation of human NPY-Y2 receptor potentiators or agonists; shares compounds with NPY-Y2 PAM-ag; cell-based NPY-Y2 potentiator/agonist assay; activation, % at 3.6 µM; actives 20% (n = 450); AID 1539; in the data active = activation above about 33%
# NPY-Y1 potentiator – potentiates or activates NPY-Y1, counter-screen for NPY-Y2 hits; shares compounds with NPY-Y2 PAM-ag; Y1 HEK293-CNG cells, membrane potential fluorescence; activation, % at 3.6 µM; actives 20% (n = 450); AID 1651; in the data active = activation above about 45%;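 note: cells stimulated with submaximal NPY then isoproterenol with phosphodiesterase inhibitor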
# NPY-Y1 ag 2 – counter-screen for NPY-Y2 potentiators: agonists of human NPY-Y1 | AID 1702 | activation, % at 3.6 µM | actives 37% (n = 450) | HEK293 Y1-CNGC, membrane potential fluorescence, agonism | shares compounds with NPY-Y2 PAM-ag;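 active = activation above the mean of DMSO-only control wells plus 3 SD, cut at about 18% in these data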;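 note: cells stimulated with 1 µM isoproterenol plus the PDE inhibitor Ro 20-1724; 0% = isoproterenol with DMSO and no NPY and 100% = 40 nM NPY; Y1 agonists lower the membrane potential dye signal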
# CNGC inhibitor – blocks CNG channel activity, counter-screen for NPY-Y2 potentiators; shares compounds with NPY-Y2 PAM-ag; HEK293-CNG parental, isoproterenol cAMP, membrane potential fluorescence; inhibition, % at 3.6 µM; actives 32% (n = 450);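 active = inhibition above the control-well mean plus 3 SD of those wells, cut at about 22% in these data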;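 note: 0% = DMSO with isoproterenol and 100% = DMSO without isoproterenol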
# NPY-Y2 ag 2 – counter-screen for NPY-Y2 potentiators: agonists of human NPY-Y2. shares compounds with NPY-Y2 PAM-ag. actives 56% (n = 450). activation, % at 3.6 µM. HEK293 Y2/CNGC cells, membrane potential fluorescence, agonist mode;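 active = activation above the mean of solvent-only control wells plus 3 SD, cut at about 10% in these data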;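 note: cells stimulated by isoproterenol with no NPY added so direct agonism is tested; 0% = DMSO with isoproterenol alone and 100% = NPY at EC100 plus isoproterenol; agonism lowers probe fluorescence through less cAMP and CNG channel opening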
# * = called active by the depositor; nt = no result shown.
SMILES,RAM inhibit,NPY-Y2 antag,INS promoter inh,NPY Y1 blocker,NPY1 pot ag,NPY-Y2 PAM-ag,NPY-Y2 confirm,NPY-Y1 potentiator,NPY-Y1 ag 2,CNGC inhibitor,NPY-Y2 ag 2
O=C(COC(=O)c1ccc2c(c1)C(=O)N(Cc1ccncc1)C2=O)Nc1ccccc1[N+](=O)[O-],2,1,-4,-3,-8,4,nt,nt,nt,nt,nt
COCCN=c1scc(-c2cc(OC)ccc2OC)n1/N=C/c1c[nH]c2ccccc12,2,-3,0,-13,43,33*,33*,49*,46*,37*,36*
COc1ccccc1NS(=O)(=O)c1cccc(NC(=O)Nc2ccc(Cl)cc2)c1,4,nt,-6,-9,19,31*,30,38,30*,32*,31*
Cc1cc(NC(=O)CN2CCC(n3nnc4cc(C(F)(F)F)ccc43)CC2)no1,1,4,nt,9,-14,5,nt,nt,nt,nt,nt
CC(=O)c1c(C)[nH]c(C(=O)OCCCCN2C(=O)c3ccccc3C2=O)c1C,5,3,nt,4,-31,39*,1,-11,12,-7,22*
C=CCC(CC(O)COCCC)C(=O)NNC(=S)Nc1ccccc1 (stereo not given),nt,nt,nt,nt,-12,0,nt,nt,nt,nt,nt
O=[N+]([O-])c1cc([N+](=O)[O-])c2c(=Nc3ccccc3)n(-c3ccccc3)n(O)c2c1,3,nt,nt,-1,28,46*,47*,52*,47*,34*,65*
O=C(c1ccc(F)cc1F)C1CCN(c2ccc([N+](=O)[O-])cn2)CC1,nt,nt,nt,nt,31,46*,8,-4,8,8,12*
CCOC(=O)N1CCN(CC(O)COCC2=CCC3CC2C3(C)C)CC1 (stereo not given),0,2,-7,-5,17,43*,7,15,15,-1,-1
Cn1c(CN2CCOCC2)nnc1SCc1ccc(C#N)cc1,0,nt,nt,0,6,14,nt,nt,nt,nt,nt
CCOc1ccc(NC(=O)NC23CC4CC(CC(C4)C2)C3)cc1,2,2,11,1,-15,4,nt,nt,nt,nt,nt
O=C(N/N=C\c1ccc(Cl)cc1)C1=NOC2COC3(CCN(c4ccc([N+](=O)[O-])cc4)CC3)OCC12 (stereo not given),nt,nt,nt,nt,13,45*,10,-13,16,8,27*
COc1ccc(-c2csc(NC(=O)c3ccccc3NS(=O)(=O)c3ccc(C)cc3)n2)cc1,-1,1,nt,-8,36,65*,31,-2,1,-4,25*
O=C1Nc2ccccc2N=C(c2ccccc2)c2ccccc21,nt,nt,nt,nt,27,41*,6,19,9,14,-2
NS(=O)(=O)c1ccc(N/N=C2/CCCCC2C2CCCCC2)c([N+](=O)[O-])c1 (stereo not given),1,-4,3,2,42,39*,57*,61*,60*,41*,67*
C=CCN(CC=C)S(=O)(=O)c1ccc(NC(=S)NC(=O)c2ccco2)cc1,3,5,-43,-4,4,-5,nt,nt,nt,nt,nt
CCOC(=O)C1CCN(c2c(N3CCCC(C(=O)OCC)C3)c(=O)c2=O)CC1 (stereo not given),0,0,nt,-6,12,11,nt,nt,nt,nt,nt
O=C1CN(C(=O)CNCc2ccc(Cl)cc2)c2ccccc2N1,nt,nt,nt,nt,-11,-10,nt,nt,nt,nt,nt

# Screens deposited in PubChem BioAssay by several laboratories.
